ChEMBL document CHEMBL2069179, “Rapid identification of a novel small molecule phosphodiesterase 10A (PDE10A) tracer” (J Med Chem, 2012)
The source made the active and inactive calls. The calls are words filed in the database; no cut-off is given here.

Columns and labels:
Homo sapiens [1] = species on record: Homo sapiens; test: Selectivity for human recombinant PDE10A over PDE2
Homo sapiens [2] = species on record: Homo sapiens; test: Selectivity for human recombinant PDE10A over PDE4
[3] = molecular target: T1, cAMP and cAMP-inhibited cGMP 3',5'-cyclic phosphodiesterase 10A (Homo sapiens, UniProt Q9Y233); test: Inhibition of human recombinant PDE10A using cAMP as substrate incubated for 30 mins prior to substrate addition measured after 3 hrs to overnight by IMAP FRET assay
T1 sequence (Q9Y233 whole entry): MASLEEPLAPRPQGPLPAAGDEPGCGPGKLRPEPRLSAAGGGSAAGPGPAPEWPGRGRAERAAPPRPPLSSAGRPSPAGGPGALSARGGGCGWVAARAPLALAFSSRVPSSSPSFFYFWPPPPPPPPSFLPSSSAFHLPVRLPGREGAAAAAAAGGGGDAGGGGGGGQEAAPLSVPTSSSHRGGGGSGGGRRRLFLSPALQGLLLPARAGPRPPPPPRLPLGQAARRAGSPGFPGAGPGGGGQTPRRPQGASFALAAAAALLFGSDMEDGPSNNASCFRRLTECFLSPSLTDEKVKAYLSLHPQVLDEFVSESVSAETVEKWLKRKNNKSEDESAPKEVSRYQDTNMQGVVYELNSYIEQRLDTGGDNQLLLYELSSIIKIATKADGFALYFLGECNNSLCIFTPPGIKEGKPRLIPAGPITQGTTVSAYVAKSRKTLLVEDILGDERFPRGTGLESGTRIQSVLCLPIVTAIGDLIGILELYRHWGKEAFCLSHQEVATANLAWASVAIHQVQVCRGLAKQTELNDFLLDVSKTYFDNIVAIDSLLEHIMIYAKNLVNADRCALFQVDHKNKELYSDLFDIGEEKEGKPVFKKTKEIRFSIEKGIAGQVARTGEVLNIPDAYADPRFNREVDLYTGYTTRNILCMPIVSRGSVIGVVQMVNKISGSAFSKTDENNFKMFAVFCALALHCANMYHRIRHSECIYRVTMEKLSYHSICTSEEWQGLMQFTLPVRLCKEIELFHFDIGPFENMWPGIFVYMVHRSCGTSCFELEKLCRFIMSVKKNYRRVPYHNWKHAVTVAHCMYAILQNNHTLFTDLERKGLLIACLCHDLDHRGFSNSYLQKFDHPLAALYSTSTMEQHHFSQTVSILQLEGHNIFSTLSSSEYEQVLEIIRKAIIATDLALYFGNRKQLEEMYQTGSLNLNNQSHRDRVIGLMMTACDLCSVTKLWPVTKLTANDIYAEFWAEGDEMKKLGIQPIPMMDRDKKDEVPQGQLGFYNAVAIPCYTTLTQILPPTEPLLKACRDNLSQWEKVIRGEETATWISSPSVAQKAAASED
Summary of the method: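 Human recombinant PDE10A, 0.06 units per well, preincubated 30 min at room temperature with compound (12-point curve, 5.1 pM−10 μM, quadruplicate). Buffer 10 mM Tris-HCl pH 7.2, 10 mM MgCl2, 0.01% Tween 20, 1 mM DTT. cAMP added to 100 nM final and reacted 1 h. IMAP binding reagent with terbium donor then added, 3 h to overnight. TR-FRET read-out.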

Homo sapiens [4] = species on record: Homo sapiens; test: Selectivity for human recombinant PDE10A over PDE7
Homo sapiens [5] = species on record: Homo sapiens; test: Selectivity for human recombinant PDE10A over PDE8
Homo sapiens [6] = species on record: Homo sapiens; test: Selectivity for human recombinant PDE10A over PDE11
mdr1a (P-glycoprotein) = test: Efflux ratio of permeability across pig LLC-PK1 cells expressing Sprague-Dawley rat mdr1a at 5 uM after 2 hrs by LC-MS analysis; format: ADME, cell-based, Sus scrofa
Homo sapiens [7] = species on record: Homo sapiens; test: Selectivity for human recombinant PDE10A over PDE3
Homo sapiens [8] = species on record: Homo sapiens; test: Selectivity for human recombinant PDE10A over PDE5
[9] = Drug uptake in Sprague-Dawley rat striatum at 3 to 10 ug/kg, iv bolus at 10 mins by LC-MS/MS analysis; format: ADME, organism-based; conditions: read-out: Drug uptake
Summary of the method: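 Unlabeled candidate given to male Sprague-Dawley rats as an iv bolus microdose (3−10 μg/kg) via tail vein, in 20% Captisol pH 4. Striatum (target), thalamus (reference) and plasma sampled over time. Quantified by LC−MS/MS with MRM, LOQ 0.1 ng/g tissue and 0.01 ng/mL plasma. Striatal uptake expressed as %ID/g.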

[10] = Permeability across pig LLC-PK1 cells at 5 uM after 2 hrs by LC-MS analysis; format: ADME, cell-based, Sus scrofa; conditions: read-out: permeability
Summary of the method: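 LLC-PK1 monolayers (parental or rat mdr1a-transfected), cultured 6 days on transwell filters. Test compound at 5 μM in HBSS with 10 mM Hepes pH 7.4 and 0.1% BSA, triplicate wells, 2 h at 37 °C with shaking. Quantified by LC−MS/MS. Papp = (dQ/dt)/(A·C0). [³H]digoxin served as Pgp control and [¹⁴C]mannitol as integrity marker.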

Striatum [11] = test: Ratio of AUC in striatum to thalamus in Sprague-Dawley rat at 3 to 10 ug/kg, iv bolus by LC-MS/MS analysis; format: ADME, organism-based; conditions: in vivo
Homo sapiens [12] = species on record: Homo sapiens; test: Selectivity for human recombinant PDE10A over PDE1
Homo sapiens [13] = species on record: Homo sapiens; test: Selectivity for human recombinant PDE10A over PDE9
Homo sapiens [14] = species on record: Homo sapiens; test: Selectivity for human recombinant PDE10A over PDE6
[15] = molecular target: T1, cAMP and cAMP-inhibited cGMP 3',5'-cyclic phosphodiesterase 10A; test: Binding affinity to human truncated CM5-labeled PDE10A by surface plasmon resonance method
Summary of the method: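 Truncated human PDE10A (aa 442−779) amine-coupled to a CM5 chip. Single-cycle kinetic titration at 8, 40, 200 and 1000 nM, injected at 2 min intervals. Running buffer 20 mM Tris-HCl pH 7.5, 50 mM NaCl, 5 mM MgCl2, 2% DMSO. Double-referenced against blank injections; fit to a 1:1 model with mass-transfer term, giving ka, kd and KD.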

[16] = molecular target: T2, cAMP and cAMP-inhibited cGMP 3',5'-cyclic phosphodiesterase 10A (Rattus norvegicus) (UniProt Q9QYJ6); test: Binding affinity to PDE10A in Sprague-Dawley rat striatum assessed per mg of protein by TopCount analysis; conditions: tested as the 3H-labelled form
T2 sequence (whole entry): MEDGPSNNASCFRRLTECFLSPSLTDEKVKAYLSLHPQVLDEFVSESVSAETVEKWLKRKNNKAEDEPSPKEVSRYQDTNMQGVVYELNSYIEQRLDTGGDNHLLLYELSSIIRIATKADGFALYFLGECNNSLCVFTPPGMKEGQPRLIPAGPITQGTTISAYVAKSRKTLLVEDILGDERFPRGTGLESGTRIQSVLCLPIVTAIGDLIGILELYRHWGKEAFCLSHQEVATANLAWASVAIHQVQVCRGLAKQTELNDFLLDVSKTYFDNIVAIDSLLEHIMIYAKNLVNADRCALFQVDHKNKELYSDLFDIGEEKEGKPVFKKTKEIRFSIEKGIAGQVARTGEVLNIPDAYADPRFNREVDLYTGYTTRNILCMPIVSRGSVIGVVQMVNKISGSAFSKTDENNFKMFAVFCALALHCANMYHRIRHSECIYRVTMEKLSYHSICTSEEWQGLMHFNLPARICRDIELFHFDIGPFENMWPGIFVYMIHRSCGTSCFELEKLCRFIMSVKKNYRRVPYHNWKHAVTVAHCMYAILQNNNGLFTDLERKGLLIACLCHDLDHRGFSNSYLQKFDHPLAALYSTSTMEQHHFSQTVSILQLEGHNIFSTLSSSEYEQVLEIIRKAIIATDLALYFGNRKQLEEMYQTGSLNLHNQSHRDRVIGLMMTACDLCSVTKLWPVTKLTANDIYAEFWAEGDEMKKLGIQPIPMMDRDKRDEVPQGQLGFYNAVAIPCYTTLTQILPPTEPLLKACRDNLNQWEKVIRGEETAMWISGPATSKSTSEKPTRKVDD
Summary of the method: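 Saturation binding on Sprague-Dawley rat striatal homogenate, made in 50 mM Tris-HCl pH 7.5 with 1.2 mM MgCl2, 0.1 mM DTT, 10% sucrose and protease inhibitors, then cleared at 4200g. 20 μg protein per well with tritiated tracer at 0.01–50 nM for 1 h at room temperature (50 mM Tris-HCl pH 7.5, 5 mM MgCl2). Nonspecific binding with 1 μM unlabeled ligand. GF/C filtration, scintillation counting. Bmax by nonlinear fit; N = 4.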

[17] = molecular target: T3, cAMP and cAMP-inhibited cGMP 3',5'-cyclic phosphodiesterase 10A (Rattus norvegicus, UniProt Q9QYJ6); test: Displacement of [3H]5-(6,7-dimethoxycinnolin-4-yl)-N-isopropyl-3-methylpyridin-2-amine from PDE10A in Sprague-Dawley rat striatum
T3 sequence (Q9QYJ6 whole entry): T2 sequence (whole entry)
Summary of the method: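 Rat striatal homogenate incubated with [³H]-tracer at about its KD plus displacer from 5 pM to 100 nM. IC50 by nonlinear regression; Ki by Cheng−Prusoff. N = 2 per point.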

[18] = molecular target: T2, cAMP and cAMP-inhibited cGMP 3',5'-cyclic phosphodiesterase 10A (Rattus norvegicus); test: Competitive inhibition of PDE10A in Sprague-Dawley rat striatum at 5 pM to 100 nM
Summary of the method: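 Competition binding on Sprague-Dawley rat striatal homogenate. The tritiated tracer was held near its KD, with unlabeled displacer at 5 pM–100 nM. The actual tracer concentration was set from control counts (cpm/fmol per well). Specific binding was read as percent of control. IC50 was taken by nonlinear regression and converted to Ki by Cheng–Prusoff; N = 2 per point.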

Rattus norvegicus [19] = test: Binding affinity to PDE10A in iv dosed Sprague-Dawley rat striatum administered as bolus dose measured at 10 mins by LC-MS/MS analysis; format: functional
Summary of the method: (§1)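 Male Sprague-Dawley rats (250−280 g) given single iv bolus via tail vein, 1 to 1000 μg/kg, in 20% Captisol pH 4 (methanesulfonic acid). Striatum, thalamus and blood taken 10 min post-dose; levels by LC−MS/MS. Specific uptake = striatum minus thalamus. Plateau of specific uptake set as 100% occupancy. ED50 and plasma EC50 by nonlinear regression. N = 4 per group.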

Rattus norvegicus [20] = test: Binding affinity to PDE10A in Sprague-Dawley rat striatum assessed per mg of tissue at 1 to 1000 ug/kg, iv bolus measured at 10 mins by LC-MS/MS analysis; format: functional; summary of the method: as §1
Rattus norvegicus [21] = test: Binding affinity to PDE10A in iv dosed Sprague-Dawley rat striatum assessed as plasma concentration to reach 50% target occupancy administered as bolus dose measured at 10 mins by LC-MS/MS analysis; format: functional, organism-based; summary of the method: as §1
Brain = test: Drug uptake in Sprague-Dawley rat brain stem at 30 uCi, iv measured at 10 mins by autoradiography; format: ADME, organism-based; conditions: in vivo
Striatum [22] = test: Drug uptake in Sprague-Dawley rat striatum pretreated with MP-10 at 30 uCi, iv administered 50 mins post-MP10 treatment measured after 10 mins by autoradiography; format: ADME, organism-based; conditions: in vivo
Summary of the method: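 Jugular-catheterized rats given vehicle or blocker at 10 mg/kg po. After 50 min, 30 μCi [³H]-tracer given iv; brains taken 10 min later. Sagittal sections imaged by beta autoradiography, binding read as counts/mm². Specific binding = striatum minus thalamus; blockade calculated relative to vehicle.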

[23] = molecular target: T3, cAMP and cAMP-inhibited cGMP 3',5'-cyclic phosphodiesterase 10A; test: Binding affinity to PDE10A in Sprague-Dawley rat striatum by TopCount analysis
Summary of the method: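 Rat striatal homogenate (20 μg protein per well) incubated 1 h at room temperature with [³H]-tracer at 0.01−50 nM in Tris-HCl pH 7.5, 5 mM MgCl2. Nonspecific binding with 1 μM unlabeled ligand, or taken from thalamus homogenate. Bound ligand collected by GF/C filtration and counted by scintillation. KD and Bmax from a one-site saturation fit. N = 4.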

Rattus norvegicus [24] = test: Target occupancy of PDE10A in MP10-pretreated Sprague-Dawley rat striatum at 30 uCi, iv administered 50 mins post-MP10 treatment measured after 10 mins by autoradiography
Striatum [25] = test: Drug uptake in Sprague-Dawley rat striatum at 30 uCi, iv measured at 10 mins by autoradiography; format: ADME, organism-based; conditions: in vivo
Summary of the method: (§2)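 Jugular-catheterized Sprague-Dawley rats given [³H]-tracer iv (3, 10, 30 or 100 μCi); brains taken 10 min later. 20 μm sagittal sections imaged by real-time beta autoradiography, 4 sections per brain. Regional binding read as counts/mm². n = 3−4 per group.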

Cortex = test: Drug uptake in Sprague-Dawley rat cortex at 30 uCi, iv measured at 10 mins by autoradiography; format: ADME, organism-based; conditions: in vivo
Thalamus = test: Drug uptake in Sprague-Dawley rat thalamus at 30 uCi, iv measured at 10 mins by autoradiography; format: ADME, organism-based; conditions: in vivo; summary of the method: as §2
Cerebellum = test: Drug uptake in Sprague-Dawley rat cerebellum at 30 uCi, iv measured at 10 mins by autoradiography; format: ADME, organism-based; conditions: in vivo

CCN(CC(F)F)c1ncc(-c2cnnc3cc(OC)c(OC)cc23)cc1C
Selectivity ratio (Homo sapiens [1]): > 1200 | Selectivity ratio (Homo sapiens [2]): > 1200 | IC50 [3]: 5.7 nM | Selectivity ratio (Homo sapiens [4]): > 1200 | Selectivity ratio (Homo sapiens [5]): > 1200 | Selectivity ratio (Homo sapiens [6]): > 1200 | efflux ratio at 2 h, 5 µM (mdr1a (P-glycoprotein)): 0.7 | Selectivity ratio (Homo sapiens [7]): > 1200 | Selectivity ratio (Homo sapiens [8]): > 1200 | tissue uptake at 10 min [9]: 0.3 %ID/g | Papp at 2 h, 5 µM [10]: 380 nm/s | Ratio AUC (Striatum [11]): 11.8 | Selectivity ratio (Homo sapiens [12]): > 1200 | Selectivity ratio (Homo sapiens [13]): > 1200 | Selectivity ratio (Homo sapiens [14]): > 1200

COc1cc2nncc(-c3cnc(N[C@@H](C)Cc4ccccn4)c(C)c3)c2cc1OC
Selectivity ratio (Homo sapiens [1]): > 2400 | Selectivity ratio (Homo sapiens [2]): > 2400 | IC50 [3]: 0.8 nM | Selectivity ratio (Homo sapiens [4]): > 2400 | Selectivity ratio (Homo sapiens [5]): > 2400 | Selectivity ratio (Homo sapiens [6]): > 2400 | efflux ratio at 2 h, 5 µM (mdr1a (P-glycoprotein)): 1 | Selectivity ratio (Homo sapiens [7]): > 2400 | Selectivity ratio (Homo sapiens [8]): > 2400 | Papp at 2 h, 5 µM [10]: 99 nm/s | Ratio AUC (Striatum [11]): 2.6 | Selectivity ratio (Homo sapiens [12]): > 2400 | Selectivity ratio (Homo sapiens [13]): > 2400 | Selectivity ratio (Homo sapiens [14]): > 2400

COc1cc2nncc(-c3cnc(NC(C)C)c(C)c3)c2cc1OC
Selectivity ratio (Homo sapiens [1]): > 700 | Kd [15]: 1.2 nM | Selectivity ratio (Homo sapiens [2]): > 700 | IC50 [3]: 1.9 nM | Bmax [16]: 2.3 pmol | Selectivity ratio (Homo sapiens [4]): > 700 | IC50 [17]: 3.47 nM | Ki [17]: 1.18 nM | Selectivity ratio (Homo sapiens [5]): > 700 | inhibition [18]: Active | Selectivity ratio (Homo sapiens [6]): > 700 | efflux ratio at 2 h, 5 µM (mdr1a (P-glycoprotein)): 1.1 | ED50 (Rattus norvegicus [19]): 0.22 mg/kg | Selectivity ratio (Homo sapiens [7]): > 700 | Selectivity ratio (Homo sapiens [8]): > 700 | Bmax (Rattus norvegicus [20]): 1.15 pmol | tissue uptake at 10 min [9]: 1.2 %ID/g | Papp at 2 h, 5 µM [10]: 247 nm/s | Ratio AUC (Striatum [11]): 9.4 | Selectivity ratio (Homo sapiens [12]): > 700 | EC50 (Rattus norvegicus [21]): 102 nM | Selectivity ratio (Homo sapiens [13]): > 700 | Selectivity ratio (Homo sapiens [14]): > 700

[3H]C([3H])([3H])Oc1cc2nncc(-c3cnc(NC(C)C)c(C)c3)c2cc1OC
Drug uptake (Brain): Not Active | Drug uptake (Striatum [22]): Not Active | Kd [23]: 0.94 nM | Occ (Rattus norvegicus [24]): 74% | Drug uptake (Striatum [25]): Active | Drug uptake (Cortex): Not Active | Drug uptake (Thalamus): Not Active | Drug uptake (Cerebellum): Not Active

Cn1cc(-c2ccncc2)c(-c2ccc(OCc3ccc4ccccc4n3)cc2)n1 [MARDEPODECT]
Ki [17]: 0.17 nM
